Reference: paper PMC10357933 (RSC Medicinal Chemistry, 2023)
Like-named read-outs stand apart in the source and are kept apart here.

What was measured:
PL^pro (SARS-CoV-2) = PL^pro (SARS-CoV-2) (Severe acute respiratory syndrome coronavirus 2, UniProt P0DTD1); assay: biochemical
Conductometry in DMSO = type: physicochemical; conditions: for Conductivity ΛM: 1.0 mM solution in DMSO; for Increase of molecular conductivity upon 10-fold dilution: diluted solutions 0.1 to 1.0 mM in DMSO
Procedure, shortened: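 Test compound dissolved at 1.0 mM, or as indicated, in freshly distilled DMSO (conductivity ≤3 × 10−8 […]). Conductivity measured at 25 ± 2 °C immediately after complete dissolution, then after 24 h and after 48 h.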

3CL^pro (SARS-CoV-2) = 3CL^pro (SARS-CoV-2) (Severe acute respiratory syndrome coronavirus 2, UniProt P0DTD1); type: biochemical
SARS-CoV-2 B.1 = assay: Antiviral activity against SARS-CoV-2 in Caco-2-F03 cells; type: cell-based; conditions: for Effect on viral activity at higher dosages: overlapping with toxicity
SARS-CoV-2 PL^pro [1] = target: T1, SARS-CoV-2 PL^pro (Severe acute respiratory syndrome coronavirus 2, UniProt P0DTD1); assay: Zn-ejection assay with FluoZin-3; type: biochemical; conditions: 0.5 μM PLpro, 100 min
PL^pro (SARS-CoV) = PL^pro (SARS-CoV) (Severe acute respiratory syndrome coronavirus, UniProt P0C6X7); type: biochemical; conditions: read-out: IC50 PL^pro (SARS-CoV)
SARS-CoV-2 PL^pro [2] = target: T1, SARS-CoV-2 PL^pro; assay: Michaelis-Menten kinetics with SARS-CoV-2 PLpro; type: biochemical
CaCo-2 cells = assay: Toxicity against host cells; type: cell-based, human; conditions: 25 to 500 μM, 24 h / 48 h
Procedure, shortened: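 Caco-2 cells were grown to almost confluent monolayers in 96-well plates. Test compound was given as a DMSO stock (DMSO 0.2%) diluted in DMEM with 1% fetal calf serum and 50 mg L−1 gentamicin, at 25–500 μM. Exposure was 24 h and 48 h at 37 °C/5% CO2. Viability was measured by crystal violet staining as % of untreated control, in three independent experiments.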

[3] = read-out: IC50 PL^pro (SARS-CoV-2), mean ± SD of 2 independent experiments
[4] = 3CL^pro, 50 μM, ± SD of 2 experiments

Structure (SMILES) | IC50 (PL^pro (SARS-CoV-2); [3]) [nM] | Conductivity ΛM (Conductometry in DMSO; 24 h) [S mol^−1 cm^2] | Conductivity ΛM (Conductometry in DMSO; 48 h) [S mol^−1 cm^2] | Conductivity ΛM (Conductometry in DMSO; start) [S mol^−1 cm^2] | Percentage of activity of the enzyme in presence of 50 μM of the test compound (3CL^pro (SARS-CoV-2); [4]) [%] | other results
CCn1c[n+](CC)c2ccccc21.[Ag][I] [Ag-1b, 1,3-Diethyl-benzimidazolium silver(I) iodide] | 240 ± 110 | 9.31 | 9.70 | 8.44 | 110 ± 0 | Effect on viral activity at higher dosages (SARS-CoV-2 B.1): completely terminated viral activity
CCN(CC)C(=S)SSC(=S)N(CC)CC [Disulfiram, reference compound] |  |  |  |  |  | Zn ejection efficacy (SARS-CoV-2 PL^pro [1]; 1.0 μM compound): low efficacy; Zn ejection efficacy (SARS-CoV-2 PL^pro [1]; 10 μM compound): high efficacy
CCn1c[n+](CC)c2ccc(OC)cc21.[Ag][I] [Ag-2b, 1,3-Diethyl-5-methoxy-benzimidazolium silver(I) iodide] | 430 ± 60 | 9.25 | 9.82 | 9.19 | 115 ± 4 | 
O=[N+]([O-])[O-].[Ag+] [AgNO3, silver nitrate, reference compound] | 700 ± 270 | 38 | 38 | 38 | 97 ± 6 | IC50 (PL^pro (SARS-CoV)): 12.1 ± 0.87 µM; Conductivity (Conductometry in DMSO; in DMSO, periods up to 48 h): 38 S mol^−1 cm^2
CCn1c[n+](CC)c2ccccc21.[Cl][Ag] [Ag-1a, 1,3-Diethyl benzimidazolium silver(I) chloride] | 210 ± 30 | 3.09 | 3.31 | 3.00 | 106 ± 2 | 
CC(C)n1c[n+](C(C)C)c2ccccc21.[Ag][I] [Ag-3b, 1,3-Diisopropyl benzimidazolium silver(I) iodide] | 190 ± 40 | 7.00 | 6.69 | 6.67 | 111 ± 14 | Increase of molecular conductivity upon 10-fold dilution (Conductometry in DMSO): only slightly increased; Effect on viral activity at higher dosages (SARS-CoV-2 B.1): completely terminated viral activity
COc1ccc2c(c1)n(C(C)C)c[n+]2C(C)C.[Ag][I] [Ag-4b, 1,3-Diisopropyl-5-methoxy-benzimidazolium silver(I) iodide] | 390 ± 70 | 6.92 | 7.32 | 6.72 | 116 ± 2 | Zn ejection efficacy (SARS-CoV-2 PL^pro [1]; 1.0 μM compound): low efficacy; Zn ejection efficacy (SARS-CoV-2 PL^pro [1]; 10 μM compound): high efficacy; IC50 (PL^pro (SARS-CoV)): 13.7 ± 1.02 µM; Enzymatic activity (% of untreated control) (PL^pro (SARS-CoV-2); 0.75 μM, after 60 min): approx. 40%; Enzymatic turnover (% of untreated control) (PL^pro (SARS-CoV-2); 0.75 μM, from beginning up to 30 min of exposure): approx. 60%; Mechanism of inhibition (SARS-CoV-2 PL^pro [2]; Lineweaver-Burk, parallel lines): uncompetitive enzyme inhibitor; Ki (enzyme-substrate-inhibitor complex) (SARS-CoV-2 PL^pro [2]; uncompetitive model): 0.48 ± 0.22 µM; IC50 (SARS-CoV-2 B.1; read-out: IC50 antiviral efficacy (spike protein staining)): 580 nM; Cytotoxicity against almost confluent Caco-2 cell layers (CaCo-2 cells): non-toxic up to 500 μM
CC(C)n1c[n+](C(C)C)c2ccccc21.[Cl][Ag] [Ag-3a, 1,3-Diisopropyl benzimidazolium silver(I) chloride] | 210 ± 20 | 2.70 | 2.67 | 2.34 | 116 ± 5 | Increase of molecular conductivity upon 10-fold dilution (Conductometry in DMSO): 2–4 fold
CC(=O)O.[Ag+].c1ccc(CN2[CH-]N(Cc3ccccc3)C(c3ccccc3)=C2c2ccccc2)cc1 [SBC3, reference compound] |  | 2.25 | 2.31 | 2.15 |  | IC50 (PL^pro (SARS-CoV-2); read-out: IC50 PL^pro (SARS-CoV-2)): 260 ± 30 nM; Increase of molecular conductivity upon 10-fold dilution (Conductometry in DMSO): 2–4 fold; Inhibition of 3CL^pro enzymatic activity (3CL^pro (SARS-CoV-2)): some moderate inhibition; Percentage of activity of the enzyme in presence of 50 μM of the test compound (3CL^pro (SARS-CoV-2)): >50 (70 ± 4%); IC50 (3CL^pro (SARS-CoV-2); read-out: IC50 3CL^pro (SARS-CoV-2)): > 50 µM
CCn1c[n+](CC)c2ccc(OC)cc21.[Cl][Ag] [Ag-2a, 1,3-Diethyl-5-methoxy-benzimidazolium silver(I) chloride] | 180 ± 20 | 3.13 | 3.37 | 2.94 | 98 ± 15 | 
COc1ccc2c(c1)n(C(C)C)c[n+]2C(C)C [compound 4, 1,3-Diisopropyl-5-methoxy-benzimidazolium iodide] |  |  |  |  |  | IC50 (PL^pro (SARS-CoV-2)): > 100000 nM
COc1ccc2c(c1)n(C(C)C)c[n+]2C(C)C.[Cl][Ag] [Ag-4a, 1,3-Diisopropyl-5-methoxy-benzimidazolium silver(I) chloride] | 220 ± 110 | 2.25 | 2.40 | 2.15 | 115 ± 4 | 
